In ChEMBL document CHEMBL1139935, “Discovery of novel indazole-linked triazoles as antifungal agents” (2007):
In brackets after ≈: the same amount, converted by molar mass.

Assays:
Candida albicans [1] = test: Antifungal activity against Candida albicans ATCC 36082 by broth microdilution assay; assay type: functional
Cryptococcus neoformans = test: Antifungal activity against Cryptococcus neoformans ATCC 24065 by broth microdilution assay
Aspergillus niger = test: Antifungal activity against Aspergillus niger ATCC 9042 by broth microdilution assay; assay type: functional
Candida tropicalis = test: Antifungal activity against Candida tropicalis ATCC 750 by broth microdilution assay; assay type: functional
Aspergillus terreus = test: Antifungal activity against Aspergillus terreus ATCC 28301 by broth microdilution assay; assay type: functional
Clavispora lusitaniae = test: Antifungal activity against Candida lusitaniae ATCC 42720 by broth microdilution assay; assay type: functional
Aspergillus fumigatus = test: Antifungal activity against Aspergillus fumigatus ATCC 16424 by broth microdilution assay; assay type: functional
Pichia kudriavzevii = test: Antifungal activity against Candida krusei ATCC 6528 by broth microdilution assay; assay type: functional
Candida parapsilosis = test: Antifungal activity against Candida parapsilosis ATCC 21019 by broth microdilution assay; assay type: functional; conditions: Lodderomyces parapsilosis
Nakaseomyces glabratus = test: Antifungal activity against Candida glabrata ATCC 34138 by broth microdilution assay; assay type: functional
Aspergillus flavus = test: Antifungal activity against Aspergillus flavus ATCC MYA-1004 by broth microdilution assay; assay type: functional
Candida albicans [2] = test: Antifungal activity against systemic Candida albicans ATCC 36082 infection model in ICR mouse assessed as survival at 20 mg/kg, po; assay type: functional
Summary of the method: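 C. albicans ATCC 36082 given systemically, about 5 × 10⁵ cells per animal. Oral dosing at 20 mg/kg once daily started 2 h post-infection and continued for 7 consecutive days. Read-out was mean survival days, compared against an untreated infected control group.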

HepG2 = test: Cytotoxicity against human HepG2 cells by neutral red uptake assay; assay type: functional
Summary of the method: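 Human hepatoma HepG2 cells; neutral red uptake read-out following a previously described protocol; the value is the CC50 (concentration giving half-maximal cytotoxicity); ketoconazole served as reference agent.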

Compound: C[C@@H](n1ncc2cc(F)ccc21)[C@](O)(Cn1cncn1)c1ccc(F)cc1F
- MIC80 (Candida albicans [1]): ≤ 0.015 µg/mL
- MIC80 (Cryptococcus neoformans): 0.063 µg/mL (≈ 0.163 µM)
- MIC80 (Aspergillus niger): 8 µg/mL (≈ 20.7 µM)
- MIC80 (Candida tropicalis): 0.25 µg/mL (≈ 0.645 µM)
- MIC80 (Aspergillus terreus): 4 µg/mL (≈ 10.3 µM)
- MIC80 (Clavispora lusitaniae): ≤ 0.015 µg/mL
- MIC80 (Aspergillus fumigatus): 4 µg/mL (≈ 10.3 µM)
- MIC80 (Pichia kudriavzevii): 1 µg/mL (≈ 2.58 µM)
- MIC80 (Candida parapsilosis): 0.125 µg/mL (≈ 0.323 µM)
- MIC80 (Nakaseomyces glabratus): 4 µg/mL (≈ 10.3 µM)
- MIC80 (Aspergillus flavus): 4 µg/mL (≈ 10.3 µM)

Compound: C[C@@H](n1cc2ccc([N+](=O)[O-])cc2n1)[C@](O)(Cn1cncn1)c1ccc(F)cc1F
- MIC80 (Candida albicans [1]): 0.063 µg/mL (≈ 0.152 µM)
- MIC80 (Cryptococcus neoformans): 0.5 µg/mL (≈ 1.21 µM)
- MIC80 (Aspergillus niger): 64 µg/mL (≈ 154 µM)
- MIC80 (Candida tropicalis): 8 µg/mL (≈ 19.3 µM)
- MIC80 (Aspergillus terreus): 128 µg/mL (≈ 309 µM)
- MIC80 (Clavispora lusitaniae): 0.5 µg/mL (≈ 1.21 µM)
- MIC80 (Aspergillus fumigatus): 32 µg/mL (≈ 77.2 µM)
- MIC80 (Pichia kudriavzevii): > 8 µg/mL
- MIC80 (Candida parapsilosis): 0.25 µg/mL (≈ 0.603 µM)
- MIC80 (Nakaseomyces glabratus): > 8 µg/mL
- MIC80 (Aspergillus flavus): 32 µg/mL (≈ 77.2 µM)

Compound: C[C@@H](n1cc2cc(F)ccc2n1)[C@](O)(Cn1cncn1)c1ccc(F)cc1F
- MIC80 (Candida albicans [1]): ≤ 0.015 µg/mL
- MIC80 (Cryptococcus neoformans): 0.063 µg/mL (≈ 0.163 µM)
- MIC80 (Aspergillus niger): 1 µg/mL (≈ 2.58 µM)
- MIC80 (Candida tropicalis): 0.125 µg/mL (≈ 0.323 µM)
- MIC80 (Aspergillus terreus): 0.5 µg/mL (≈ 1.29 µM)
- MIC80 (Clavispora lusitaniae): ≤ 0.015 µg/mL
- MIC80 (Aspergillus fumigatus): 0.25 µg/mL (≈ 0.645 µM)
- MIC80 (Pichia kudriavzevii): 0.5 µg/mL (≈ 1.29 µM)
- MIC80 (Candida parapsilosis): 0.031 µg/mL (≈ 0.08 µM)
- MIC80 (Nakaseomyces glabratus): 4 µg/mL (≈ 10.3 µM)
- MIC80 (Aspergillus flavus): 0.5 µg/mL (≈ 1.29 µM)

Compound: C[C@@H](n1cc2cc(Cl)ccc2n1)[C@](O)(Cn1cncn1)c1ccc(F)cc1F
- MIC80 (Candida albicans [1]): ≤ 0.015 µg/mL
- MIC80 (Cryptococcus neoformans): 0.015 µg/mL (≈ 0.0371 µM)
- MIC80 (Aspergillus niger): 1 µg/mL (≈ 2.48 µM)
- MIC80 (Candida tropicalis): 0.031 µg/mL (≈ 0.0768 µM)
- MIC80 (Aspergillus terreus): 0.5 µg/mL (≈ 1.24 µM)
- MIC80 (Clavispora lusitaniae): ≤ 0.015 µg/mL
- MIC80 (Aspergillus fumigatus): 0.25 µg/mL (≈ 0.619 µM)
- MIC80 (Pichia kudriavzevii): 0.125 µg/mL (≈ 0.31 µM)
- MIC80 (Candida parapsilosis): ≤ 0.015 µg/mL
- MIC80 (Nakaseomyces glabratus): 4 µg/mL (≈ 9.91 µM)
- MIC80 (Aspergillus flavus): 0.5 µg/mL (≈ 1.24 µM)

Compound: Cc1nn([C@H](C)[C@](O)(Cn2cncn2)c2ccc(F)cc2F)c2ccc(Cl)cc12
- MIC80 (Candida albicans [1]): ≤ 0.015 µg/mL
- MIC80 (Cryptococcus neoformans): 0.25 µg/mL (≈ 0.598 µM)
- MIC80 (Aspergillus niger): > 16 µg/mL
- MIC80 (Candida tropicalis): 1 µg/mL (≈ 2.39 µM)
- MIC80 (Aspergillus terreus): > 16 µg/mL
- MIC80 (Clavispora lusitaniae): ≤ 0.015 µg/mL
- MIC80 (Aspergillus fumigatus): > 16 µg/mL
- MIC80 (Pichia kudriavzevii): 2 µg/mL (≈ 4.79 µM)
- MIC80 (Candida parapsilosis): 0.125 µg/mL (≈ 0.299 µM)
- MIC80 (Nakaseomyces glabratus): 4 µg/mL (≈ 9.57 µM)
- MIC80 (Aspergillus flavus): > 16 µg/mL

Compound: C[C@@H](n1ncc2cc(N)ccc21)[C@](O)(Cn1cncn1)c1ccc(F)cc1F
- MIC80 (Candida albicans [1]): 0.25 µg/mL (≈ 0.65 µM)
- MIC80 (Cryptococcus neoformans): 1 µg/mL (≈ 2.6 µM)
- MIC80 (Candida tropicalis): 1 µg/mL (≈ 2.6 µM)
- MIC80 (Clavispora lusitaniae): 0.25 µg/mL (≈ 0.65 µM)
- MIC80 (Pichia kudriavzevii): 8 µg/mL (≈ 20.8 µM)
- MIC80 (Candida parapsilosis): 2 µg/mL (≈ 5.2 µM)
- MIC80 (Nakaseomyces glabratus): > 8 µg/mL

Compound: C[C@@H](n1ncc2cc(N(C)C)ccc21)[C@](O)(Cn1cncn1)c1ccc(F)cc1F
- MIC80 (Candida albicans [1]): 0.063 µg/mL (≈ 0.153 µM)
- MIC80 (Cryptococcus neoformans): 0.25 µg/mL (≈ 0.606 µM)
- MIC80 (Aspergillus niger): 2 µg/mL (≈ 4.85 µM)
- MIC80 (Candida tropicalis): 0.5 µg/mL (≈ 1.21 µM)
- MIC80 (Aspergillus terreus): 2 µg/mL (≈ 4.85 µM)
- MIC80 (Clavispora lusitaniae): 0.063 µg/mL (≈ 0.153 µM)
- MIC80 (Aspergillus fumigatus): 1 µg/mL (≈ 2.42 µM)
- MIC80 (Pichia kudriavzevii): 1 µg/mL (≈ 2.42 µM)
- MIC80 (Candida parapsilosis): 0.5 µg/mL (≈ 1.21 µM)
- MIC80 (Nakaseomyces glabratus): 8 µg/mL (≈ 19.4 µM)
- MIC80 (Aspergillus flavus): 1 µg/mL (≈ 2.42 µM)

Compound: C[C@@H](n1ncc2cc(Br)ccc21)[C@](O)(Cn1cncn1)c1ccc(F)cc1F
- MIC80 (Candida albicans [1]): ≤ 0.015 µg/mL
- MIC80 (Cryptococcus neoformans): ≤ 0.015 µg/mL
- MIC80 (Aspergillus niger): 4 µg/mL (≈ 8.92 µM)
- MIC80 (Candida tropicalis): 1 µg/mL (≈ 2.23 µM)
- MIC80 (Aspergillus terreus): 4 µg/mL (≈ 8.92 µM)
- MIC80 (Clavispora lusitaniae): ≤ 0.015 µg/mL
- MIC80 (Aspergillus fumigatus): 2 µg/mL (≈ 4.46 µM)
- MIC80 (Pichia kudriavzevii): 2 µg/mL (≈ 4.46 µM)
- MIC80 (Candida parapsilosis): 0.125 µg/mL (≈ 0.279 µM)
- MIC80 (Nakaseomyces glabratus): 4 µg/mL (≈ 8.92 µM)
- MIC80 (Aspergillus flavus): 4 µg/mL (≈ 8.92 µM)

Compound: Cc1nn([C@H](C)[C@](O)(Cn2cncn2)c2ccc(F)cc2F)c2ccc([N+](=O)[O-])cc12
- MIC80 (Candida albicans [1]): 0.015 µg/mL (≈ 0.035 µM)
- MIC80 (Cryptococcus neoformans): 0.25 µg/mL (≈ 0.584 µM)
- MIC80 (Aspergillus niger): 16 µg/mL (≈ 37.3 µM)
- MIC80 (Candida tropicalis): 4 µg/mL (≈ 9.34 µM)
- MIC80 (Aspergillus terreus): 8 µg/mL (≈ 18.7 µM)
- MIC80 (Clavispora lusitaniae): 0.063 µg/mL (≈ 0.147 µM)
- MIC80 (Aspergillus fumigatus): 4 µg/mL (≈ 9.34 µM)
- MIC80 (Pichia kudriavzevii): 4 µg/mL (≈ 9.34 µM)
- MIC80 (Candida parapsilosis): 0.125 µg/mL (≈ 0.292 µM)
- MIC80 (Nakaseomyces glabratus): 8 µg/mL (≈ 18.7 µM)
- MIC80 (Aspergillus flavus): 16 µg/mL (≈ 37.3 µM)

Compound: Cc1nn([C@H](C)[C@](O)(Cn2cncn2)c2ccc(F)cc2F)c2ccc(F)cc12
- MIC80 (Candida albicans [1]): 0.031 µg/mL (≈ 0.0772 µM)
- MIC80 (Cryptococcus neoformans): 0.5 µg/mL (≈ 1.25 µM)
- MIC80 (Aspergillus niger): 16 µg/mL (≈ 39.9 µM)
- MIC80 (Candida tropicalis): 4 µg/mL (≈ 9.97 µM)
- MIC80 (Aspergillus terreus): 4 µg/mL (≈ 9.97 µM)
- MIC80 (Clavispora lusitaniae): 0.125 µg/mL (≈ 0.311 µM)
- MIC80 (Aspergillus fumigatus): 4 µg/mL (≈ 9.97 µM)
- MIC80 (Pichia kudriavzevii): 4 µg/mL (≈ 9.97 µM)
- MIC80 (Candida parapsilosis): 0.5 µg/mL (≈ 1.25 µM)
- MIC80 (Nakaseomyces glabratus): 8 µg/mL (≈ 19.9 µM)
- MIC80 (Aspergillus flavus): 8 µg/mL (≈ 19.9 µM)

Compound: C[C@@H](n1ncc2ccccc21)[C@](O)(Cn1cncn1)c1ccc(F)cc1F
- MIC80 (Candida albicans [1]): ≤ 0.015 µg/mL
- MIC80 (Cryptococcus neoformans): 0.063 µg/mL (≈ 0.171 µM)
- MIC80 (Aspergillus niger): 4 µg/mL (≈ 10.8 µM)
- MIC80 (Candida tropicalis): 0.125 µg/mL (≈ 0.338 µM)
- MIC80 (Aspergillus terreus): 2 µg/mL (≈ 5.41 µM)
- MIC80 (Clavispora lusitaniae): 0.063 µg/mL (≈ 0.171 µM)
- Survival (Candida albicans [2]): 7.2 days
- MIC80 (Aspergillus fumigatus): 2 µg/mL (≈ 5.41 µM)
- MIC80 (Pichia kudriavzevii): 0.5 µg/mL (≈ 1.35 µM)
- MIC80 (Candida parapsilosis): 0.063 µg/mL (≈ 0.171 µM)
- MIC80 (Nakaseomyces glabratus): 2 µg/mL (≈ 5.41 µM)
- CC50 (HepG2): 599 µM
- MIC80 (Aspergillus flavus): 1 µg/mL (≈ 2.71 µM)

Compound: C[C@@H](n1ncc2ccc([N+](=O)[O-])cc21)[C@](O)(Cn1cncn1)c1ccc(F)cc1F
- MIC80 (Candida albicans [1]): ≤ 0.015 µg/mL
- MIC80 (Cryptococcus neoformans): 0.25 µg/mL (≈ 0.603 µM)
- MIC80 (Aspergillus niger): 4 µg/mL (≈ 9.65 µM)
- MIC80 (Candida tropicalis): ≤ 0.015 µg/mL
- MIC80 (Aspergillus terreus): 2 µg/mL (≈ 4.83 µM)
- MIC80 (Clavispora lusitaniae): ≤ 0.015 µg/mL
- MIC80 (Aspergillus fumigatus): 2 µg/mL (≈ 4.83 µM)
- MIC80 (Pichia kudriavzevii): 0.5 µg/mL (≈ 1.21 µM)
- MIC80 (Candida parapsilosis): ≤ 0.015 µg/mL
- MIC80 (Nakaseomyces glabratus): 8 µg/mL (≈ 19.3 µM)
- MIC80 (Aspergillus flavus): 2 µg/mL (≈ 4.83 µM)

Compound: C[C@@H](n1ncc2cccc([N+](=O)[O-])c21)[C@](O)(Cn1cncn1)c1ccc(F)cc1F
- MIC80 (Candida albicans [1]): ≤ 0.015 µg/mL
- MIC80 (Cryptococcus neoformans): 0.125 µg/mL (≈ 0.302 µM)
- MIC80 (Aspergillus niger): 4 µg/mL (≈ 9.65 µM)
- MIC80 (Candida tropicalis): ≤ 0.015 µg/mL
- MIC80 (Aspergillus terreus): 2 µg/mL (≈ 4.83 µM)
- MIC80 (Clavispora lusitaniae): ≤ 0.015 µg/mL
- MIC80 (Aspergillus fumigatus): 2 µg/mL (≈ 4.83 µM)
- MIC80 (Pichia kudriavzevii): 0.5 µg/mL (≈ 1.21 µM)
- MIC80 (Candida parapsilosis): ≤ 0.015 µg/mL
- MIC80 (Nakaseomyces glabratus): 4 µg/mL (≈ 9.65 µM)
- MIC80 (Aspergillus flavus): 1 µg/mL (≈ 2.41 µM)
